# Most compounds without a hit are left out; they make up all but 2.8% or so of the library.
# PAFAH1B2 FP inh – blocks human PAF acetylhydrolase 1b catalytic subunit 2 | P68402 | recombinant PAFAH1B2, FP-rhodamine activity probe, fluorescence polarization | inhibition, % at 3.39 µM | 340,000 tested, 1.2% active;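 active = inhibition above the mean of all tested compounds plus 3 SD, cut at about 24% in these data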;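 also: 0% = enzyme with DMSO and 100% = wells lacking PAFAH1B2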
# PAFAH1B3 inh – blocks human PAF acetylhydrolase 1B catalytic subunit 3 | Q15102 | recombinant PAFAH1B3, FP-rhodamine probe, fluorescence polarization | inhibition, % at 3.39 µM | 340,000 tested, 0.28% active;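 active = inhibition above the screen-wide average of all tested compounds plus 3 SD, cut at about 25% in these data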;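 also: 0% = enzyme with DMSO only and 100% = wells lacking PAFAH1B3 protein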
# pPAFAH FP inh – inhibitors of human plasma PAF acetylhydrolase (pPAFAH) | Q13093 | recombinant pPAFAH, FP-rhodamine probe fluorescence polarization | inhibition, % at 3.39 µM | 330,000 tested, 1.5% active | AID 463082;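 active = inhibition above the mean inhibition across the screen plus 3 SD, cut at about 25% in these data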;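 also: inhibitors block binding of the rhodamine activity-based probe so polarization drops; 0% = enzyme with DMSO and 100% = wells lacking pPAFAH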
# PAFAH2 FP inh – inhibitors of human PAFAH2; Q99487; recombinant PAFAH2, FP-rhodamine activity probe, fluorescence polarization; inhibition, % at 3.39 µM; 340,000 tested, 0.99% active;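 active = inhibition above the mean over all tested compounds plus 3 SD, cut at about 30% in these data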;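 also: inhibitors block probe labeling of enzyme so polarization drops; 0% = enzyme with DMSO and 100% = wells lacking PAFAH2 protein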
# mABHD4 FP – ABHD4 (mouse) inhibition, primary FP screen. AID 720543. Q8VD66. inhibition, % at 8.92 µM. purified mABHD4, FP-Rh probe fluorescence polarization. 370,000 tested, 0.54% active;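 active = inhibition exceeding the mean over every tested compound plus 3 SD, cut at about 30% in these data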;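 also: 0% = plate median of compound wells and 100% = S159A mutant with DMSO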
#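 Test system: mABHD4 protein; Read-out basis: % inhibition; Incubation: 45 min + 60 min at 25 °C; Repeats: single replicate; Technique: fluorescence polarization with parallel and perpendicular emission, 525/598 nm; Compound: 8.92 µM, single dose; Benchmarks: full inhibition S159A mutant plus DMSO, zero as sample-well median.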
# HTRA1 inhibitor – inhibitors of human serine peptidase HTRA1; 340,000 tested, 0.5% active; inhibition, % at 5.96 µM; Q92743; recombinant HTRA1, FP-rhodamine activity-based probe, fluorescence polarization; in the data active = inhibition above about 36%;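 also: 0% = enzyme with DMSO and 100% = wells lacking enzyme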
# Target sequence (Q92743 whole entry, looked up): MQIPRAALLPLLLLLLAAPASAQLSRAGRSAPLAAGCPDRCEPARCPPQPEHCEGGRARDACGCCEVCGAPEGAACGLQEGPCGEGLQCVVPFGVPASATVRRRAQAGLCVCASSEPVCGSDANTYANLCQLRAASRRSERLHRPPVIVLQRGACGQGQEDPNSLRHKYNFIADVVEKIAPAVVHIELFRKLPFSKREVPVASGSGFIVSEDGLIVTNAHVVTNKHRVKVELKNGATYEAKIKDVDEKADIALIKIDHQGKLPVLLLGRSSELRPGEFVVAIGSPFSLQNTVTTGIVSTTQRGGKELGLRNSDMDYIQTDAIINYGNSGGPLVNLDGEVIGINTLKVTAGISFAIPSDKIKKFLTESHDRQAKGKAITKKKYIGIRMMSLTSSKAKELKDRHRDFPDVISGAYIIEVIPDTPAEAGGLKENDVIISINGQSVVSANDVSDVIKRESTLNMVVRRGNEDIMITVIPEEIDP
# Starred values were filed as active, the others as inactive; · = no result given.
SMILES,PAFAH1B2 FP inh,PAFAH1B3 inh,pPAFAH FP inh,PAFAH2 FP inh,mABHD4 FP,HTRA1 inhibitor
O=C(NC(=S)Nc1ccccc1[N+](=O)[O-])c1ccco1,7,4,0,1,3,2
O=C(C1CCCN1S(=O)(=O)c1ccc([N+](=O)[O-])cc1)N1CCN(c2ccccc2)CC1 (stereo not drawn),·,·,·,·,-3,·
O=[N+]([O-])c1ccc(O)c2ncccc12,11,16,7,4,26,32
COc1ccc(OC)c(/C=C2\SC(N3CCCC(C)C3)=NC2=O)c1 (stereo not drawn),1,17,27*,-3,-4,-15
O=C(COC(=O)/C=C/c1ccc(OC(F)F)cc1)Nc1ccc(N2CCOCC2)cc1,3,4,8,2,-3,0
CCCCS(=O)(=O)N1C2=NC3=C(C(=O)N(CCOC)C3=O)C3N(C)c4ccccc4[C@]23C[C@H]1CO (stereo partly drawn),·,·,·,·,9,·
COc1cccc(CNCCO)c1OCc1ccc(Cl)cc1,3,3,3,-2,5,0
Cc1ccc(SC2=C(N(C)C)C(=O)c3ccccc3C2=O)cc1,25*,34*,·,19,28,23
CCCSC1=N/C(=C\c2ccc3c(c2)OCO3)C(=O)S1,1,1,3,28,3,-12
Cc1ccc(NS(=O)(=O)c2ccc(CCC(=O)NC3CC3)cc2)cc1,11,10,20,-4,6,-1
O=C(CSc1ccc(Cl)cc1)c1ccco1,21,0,29*,19,·,26
N/C(Cc1ccc([N+](=O)[O-])cc1)=N\OC(=O)c1ccc(Br)cc1,3,6,30*,41*,5,-6
Clc1ccc([C@H]2OC[C@@]3(CNCc4ccc5c(c4)OCO5)CS[C@H](c4ccc(Cl)cc4)N23)cc1,·,·,·,·,-33,·
N=c1c(S(=O)(=O)c2ccc(Cl)cc2)cc2c(=O)n3ccccc3nc2n1CCN1CCOCC1,37*,2,6,7,-2,-10
CSc1ccc(S(=O)(=O)NCCSC(C)(C)C)cc1,8,-3,28*,14,0,0
Cc1ccc2c(c1C)-c1c(ccc(C)c1C)C(=O)C2=O,15,70*,·,31*,8,5
COc1ccc(-c2nnc(SCC(=O)Nc3ccc4cn[nH]c4c3)n2Cc2ccco2)cc1,·,·,·,·,-8,·
CCCCCN1CCCCC(NC(=O)c2cc(OC)c(OC)c(OC)c2)C1=O (stereo not drawn),·,·,·,·,-2,·
CC1CCCC(NC(=O)COC(=O)Cc2ccc(Br)cc2)C1C (stereo not drawn),·,·,25*,·,2,·
CC(C)CNS(=O)(=O)/C=C/c1ccccc1CNC(=O)OC(C)(C)C,·,·,·,·,-9,·
O=C(NCCc1c[nH]c2ccccc12)OCc1cn(Cc2c(F)cccc2F)nn1,·,·,·,·,-5,·
CCC(C)c1ccccc1NC(=O)COC(=O)c1ccc(N2CCCC2)c([N+](=O)[O-])c1 (stereo not drawn),-2,4,30*,79*,6,-4
Cc1noc(C)c1COc1ccccc1C(=O)NC(C)c1ccc(Cl)cc1 (stereo not drawn),32*,9,-4,0,4,-14
COc1ccc(-c2cc(-c3ccco3)[nH]c(=O)c2C#N)cc1,6,5,30*,19,13,10
COc1ccc2[nH]c3c(N4CCc5ccccc5C4)ncnc3c2c1,10,15,33*,10,36*,-5
SMILES,PAFAH1B2 FP inh,PAFAH1B3 inh,pPAFAH FP inh,PAFAH2 FP inh,mABHD4 FP,HTRA1 inhibitor
CCC(CC)NC(=O)COC(=O)c1ccc(OCc2ccc(C(C)=O)cc2OC)c(OC)c1,-3,4,27*,77*,-13,-16
O=C(COC(=O)c1ccc(Cl)nc1)Nc1ncc(Cl)cc1Cl,2,9,2,6,5,2
CCOC(=O)c1c(NC(=O)/C=C/C(=O)O)sc(C)c1-c1ccc(C(C)(C)C)cc1,-4,-16,33*,-2,-5,-71
O=C(O)c1ccn2c(C(=O)c3ccccc3)c(-c3ccccc3)cc2c1,38*,4,16,1,-3,-2
O=C(NN=C1CCN(Cc2ccccc2)CC1)c1ccccc1O,4,4,3,0,6,13
O=S(=O)(c1ccc(F)cc1)n1cnc2ccccc21,26*,14,-6,5,-7,-4
CN1CCN(C(=O)c2ccc(S(=O)(=O)Nc3ccccc3)cc2)CC1,5,1,25*,2,1,3
CC(C)N(C(=O)Cn1c(-c2ccccc2Cl)nc2ccccc21)c1ccccc1,14,0,26*,0,0,1
CCOC(=O)c1c(NC(=O)/C=C\C(=O)O)sc(C)c1-c1ccccc1,9,2,19,5,-2,-5
COc1ccc(/C=C/C(=O)c2ccc(OC)cc2OC)c(OC)c1,-1,2,-6,-10,0,-26
O=C1/C(=C\c2ccco2)SC(=S)N1c1ccc(O)cc1,-1,2,34*,-6,13,-1
N#CCC[C@H]1CC[C@]2(CCCN(c3ccccc3)C2)O1,·,·,·,·,0,·
O=S(=O)(c1ccc(Cl)cc1)N1CCN(Cc2ccncc2)CC1,24*,6,-1,1,2,1
O=S(=O)(Nc1ccc(S(=O)(=O)Nc2cccc3ccccc23)cc1)c1ccccc1,30*,-1,33*,8,-13,-23
O=C(N/N=C/c1cc(Cl)cc([N+](=O)[O-])c1O)c1cc(-c2ccccn2)nc2ccccc12,3,2,27*,6,·,26
CC(C)(C)OC(=O)[C@H]1[C@H](c2ccc([N+](=O)[O-])cc2)C2(C(=O)c3ccccc3C2=O)C2c3ccccc3C=NN21 (stereo partly drawn),84*,2,11,7,25,-8
O=[N+]([O-])c1ccc(Cl)c2cccnc12,1,4,-6,-3,-7,1
C=CCOc1c(Cl)cc(CNc2ccc(C)c(Cl)c2)cc1OC,·,·,8,·,·,·
N/C(=N\OC(=O)Cc1ccccc1)c1ccc(Br)cc1,27*,10,4,-1,-5,-8
Oc1c(Cl)cc(Cl)cc1C=Nc1ccccc1N1CCCC1,·,·,30*,·,·,·
Nn1c(SCC(=O)Nc2ccccc2-c2ccccc2)nnc1-c1cc(-c2ccc(F)cc2)n[nH]1,·,·,·,·,-4,·
